High-throughput results (PubChem)
In the library only some 3.9% were active in any assay of this set; here they are far more common.
TAAR1 antag: human TAAR1 antagonists, primary screen, Fluo-8 calcium fluorescence, CHO RD-HGA16 cells; 360,000 tested, 1.5% active; inhibition, % at 3 µM; Trace amine-associated receptor 1 (Homo sapiens), Q96RJ0; antagonist; AID 624466, 2012;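 active means inhibition above a per-plate cutoff, the mean inhibition of test compounds on that plate plus 3 SD, cut at about 49% in these data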;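 further: 0% = DMSO plus EC80 beta-PEA response and 100% = DMSO alone without agonist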
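Assay system: RD-HGA16 CHO cells with stable hTAAR1 and Gα16 / Reagent: EC80 β-phenethylamine stimulus / Doses: 3 µM, single point / Timing: dye loading 75 min at 37 °C, then 30 min room temperature / Measured by: Fluo-8 intracellular calcium dye fluorescence, real-time kinetic reads / Controls: vehicle wells and EC80 agonist wells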
HTR2A ag: mouse Htr2a agonists via beta-arrestin recruitment, primary screen, cell-based, luminescence. 5-hydroxytryptamine receptor 2A (Mus musculus), P35363. CHO-K1 mHTR2A beta-arrestin complementation; percent of 30 µM serotonin response. activation, % at 7.6 µM. 360,000 tested, 0.66% active. AID 624169, 2012;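 active means activation above a run cutoff, the mean activation of all tested compounds plus 3 SD, cut at about 14% in these data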;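 further: 0% = plate median of compound wells and 100% = 30 µM serotonin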
Target sequence (P35363 whole entry, looked up): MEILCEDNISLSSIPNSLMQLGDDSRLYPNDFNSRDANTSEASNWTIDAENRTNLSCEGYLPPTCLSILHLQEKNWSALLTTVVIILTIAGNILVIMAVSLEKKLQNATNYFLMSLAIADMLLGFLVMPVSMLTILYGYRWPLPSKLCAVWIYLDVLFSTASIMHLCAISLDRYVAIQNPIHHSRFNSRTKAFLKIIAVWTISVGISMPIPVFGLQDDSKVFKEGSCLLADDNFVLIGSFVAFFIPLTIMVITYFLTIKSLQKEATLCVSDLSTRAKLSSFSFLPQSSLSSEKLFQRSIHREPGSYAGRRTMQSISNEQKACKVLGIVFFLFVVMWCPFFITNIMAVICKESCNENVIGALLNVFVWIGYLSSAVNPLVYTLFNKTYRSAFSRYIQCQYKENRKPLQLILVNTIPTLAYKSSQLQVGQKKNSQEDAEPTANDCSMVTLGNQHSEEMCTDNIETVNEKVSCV
CHRM1 agonist: human M1 muscarinic receptor agonists, primary screen, Fluo-8 calcium fluorescence, CHO-K1 cells, HTS; Muscarinic acetylcholine receptor M1 (Homo sapiens), P11229; CHO-K1 hM1, agonist mode; 0% DMSO, 100% acetylcholine EC100; activation, % at 3 µM; 360,000 tested, 0.33% active;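 active means activation above the run's mean compound activation plus 3 SD, cut at about 16% in these data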;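 further: peak over basal fluorescence ratio within a 140 s kinetic read after compound addition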
M1 PAM: human M1 muscarinic receptor positive allosteric modulators, primary screen, CHO-K1 cells, Fluo-8 calcium fluorescence, 1536-well | CHO-K1 hM1, ACh EC20; 0% = ACh EC20, 100% = maximal ACh | activation, % at 3 µM | 360,000 tested, 0.088% active | AID 588819, 2011; in the data active means activation above about 19%, passing the limit was not always enough
TAAR1 ag: human TAAR1 agonists, primary screen, Fluo-8 calcium fluorescence, CHO RD-HGA16 cells; Trace amine-associated receptor 1 (Homo sapiens), Q96RJ0; vehicle wells 0%, saturating PEA agonist 100%; activation, % at 3 µM; 360,000 tested, 0.99% active; AID 624467, 2012;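 active means activation above the mean activation of all test compounds in the run plus 3 SD, cut at about 38% in these data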
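test system = CHO RD-HGA16 cells carrying human TAAR1 plus Gα16 | schedule = 17-24 h seeding, 75 min 37 °C dye, 30 min RT | compound dosing = 3 µM single concentration | control set = DMSO and PEA EC100 | replicates = n 1 | signal = Fluo-8 fluorescence, 5 s baseline then 140 s kinetic read | measure = percent activation vs PEA EC100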
CHRM1 antagonist: human M1 muscarinic receptor antagonists, primary screen, CHO-K1 cells, Fluo-8 calcium fluorescence, 1536-well. Muscarinic acetylcholine receptor M1 (Homo sapiens), P11229. CHO-K1 hM1, ACh EC80 antagonist. inhibition, % at 3 µM. 360,000 tested, 1.3% active. AID 588852, 2011;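 active means percent inhibition above its own plate's cutoff, namely the mean of that plate's compound wells plus 3 SD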;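 further: peak over basal fluorescence ratio during 140 s after agonist addition; 0% = ACh EC80 plus DMSO and 100% = DMSO alone without agonist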
TAAR1 nonsel count: nonselective antagonists in TAAR1 counter-screen cells, counter-screen for hTAAR1 antagonist project, cell-based, fluorescence, calcium. shares compounds with TAAR1 antag. counterscreen cell line, antagonist mode. inhibition, % at 3 µM. 2,400 tested, 77% active. AID 651780, 2012; in the data active means inhibition above about 22%;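 further: CHO-Ga16 host cells stimulated with ATP at an EC80 level; 0% = agonist EC80 plus vehicle and 100% = vehicle without agonist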
TAAR1 antag conf: human TAAR1 antagonists, retest of hits, confirmation, cell-based, fluorescence | shares compounds with TAAR1 antag | TAAR1-expressing cells, fluorescence antagonist read-out | inhibition, % at 3 µM | 2,400 tested, 40% active; in the data active means inhibition above about 49%;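 further: CHO-Ga16 host cells challenged with agonist PEA near its EC80; 0% = agonist at EC80 plus vehicle and 100% = vehicle with no agonist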
Ga16 ag counter: calcium activation in Ga16-expressing cells, counter-screen for TAAR1 antagonist project, cell-based, fluorescence. shares compounds with TAAR1 antag. agonist counterscreen. activation, % at 3 µM. 2,400 tested, 18% active; in the data active means activation above about 12%;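 further: 0% = vehicle wells and 100% = saturating stimulus response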
TAAR1 ag count: TAAR1 activation by candidate antagonists – cell-based, fluorescence, counter-screen for TAAR1 antagonist project; shares compounds with TAAR1 antag; hTAAR1 cell line, agonist mode; activation, % at 3 µM; 2,400 tested, 2% active; in the data active means activation above about 37%;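 further: CHO cells stably expressing TAAR1 with calcium dye readout; 0% = DMSO vehicle and 100% = full agonist response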
Starred values were filed as active, the others as inactive; · = no result given.

SMILES	TAAR1 antag	HTR2A ag	CHRM1 agonist	M1 PAM	TAAR1 ag	CHRM1 antagonist	TAAR1 nonsel count	TAAR1 antag conf	Ga16 ag counter	TAAR1 ag count
COc1ccc(-c2cc(C(=O)Nc3c(F)cc(F)cc3Br)no2)cc1	-16.9	9.4	-5.6	5.4	7.3	-5.6	·	·	·	·
COc1ccccc1Nc1nnc(SCc2cc(=O)n3cc(C)ccc3n2)s1	69.2*	3.8	-2.0	-8.5	15.7	14.5	29.9*	44.8	8.9	7.5
Oc1c(Br)cc(Br)cc1C=NCc1ccc(F)cc1	52.0*	3.3	-4.2	11.7	5.3	-8.8	27.2*	27.7	0.8	14.0
CC(NC(=O)C1CCN(Cc2ccccc2)CC1)c1cccc2ccccc12 (configuration not stated)	-16.1	-6.4	-8.3	-13.5	5.5	21.6	·	·	·	·
CC(=O)c1ccc(NC(=O)c2ccc(CSc3ccccc3)o2)cc1	95.4*	-3.1	-8.9	-6.8	3.9	0.9	28.1*	79.7*	4.9	-1.5
COCc1cn(CC[C@@H]2CC[C@@H](NC(=O)Nc3ccc4c(c3)OCO4)[C@@H](CO)O2)nn1	-3.3	6.0	·	·	4.8	·	·	·	·	·
CCc1nc2ccc(C(=O)NCCC(C)C)cn2c1N(CC)CCN(C)C	-13.4	1.8	-7.8	11.6	1.5	-13.4	·	·	·	·
COc1cccc(CN(C)[C@H]2C[C@H]3c4[nH]c5ccccc5c4CCN3C[C@H]2[C@H](C)O)c1OC	-12.9	·	·	·	1.0	·	·	·	·	·
Nc1ccc(C#Cc2ccc3oc4ccccc4c(=O)c3c2)cc1	68.1*	5.7	-2.7	-4.0	10.1	7.6	19.4	22.9	3.3	4.0
N#CC1=C(N)NC(SCC(=O)c2ccccc2)=C(C#N)C12CCCC2	55.8*	2.0	-7.2	4.3	12.3	0.3	33.5*	44.8	13.0*	11.6
COc1cc(-c2cc(C(=O)Nc3cccc(S(=O)(=O)N(C)C)c3)c3ccccc3n2)cc(OC)c1OC	53.7*	-0.5	-2.1	7.4	16.3	-10.7	34.5*	49.4*	8.9	9.7
COc1ccc(CSCC(=O)Nc2ccccc2)cc1[N+](=O)[O-]	-3.0	-0.2	-5.8	3.0	4.1	-1.9	·	·	·	·
CCSc1nnc(-c2cccc(S(=O)(=O)N(CC)CC)c2)n1Cc1ccccc1	59.6*	-8.0	-0.2	-4.7	11.4	12.8	30.7*	51.8*	8.1	5.8
CC(C)OC(=O)c1ccc(NC(=O)c2cncc(Br)c2)cc1	65.5*	4.8	-1.0	-5.5	19.6	3.8	26.7*	43.6	15.8*	15.4
CCN(CC(=O)Nc1c(C(=O)OC)[nH]c2ccc(Cl)cc12)c1ccc2c(c1)OCO2	59.7*	-4.8	-2.5	-2.9	6.0	19.5	27.2*	36.6	4.7	3.4
Cc1ncc([N+](=O)[O-])n1Cc1cccc(F)c1	3.4	-1.9	-5.9	3.1	0.4	-4.5	·	·	·	·
COc1cc(OC)cc(C(=O)Nc2cccc(NC(=O)c3cc(OC)cc(OC)c3)n2)c1	75.4*	-1.1	-2.8	-11.7	14.3	21.9	27.5*	49.2*	7.6	5.3
COc1ccc(-c2nnc(SCC(=O)NC(=O)Cc3ccccc3)n2C)cc1	3.5	4.7	-2.1	2.1	-2.0	-2.9	·	·	·	·
CC1Nc2ncnc(N3CCN(c4ccccc4)CC3)c2N(Cc2ccc(Cl)cc2)C1=O (configuration not stated)	52.6*	-34.0	-5.2	9.0	26.0	1.1	22.4*	37.9	6.6	7.9
COc1ccc(-c2cc(C(=O)Nc3ccc(O)cc3)c3ccccc3n2)cc1OC	62.3*	0.4	0.3	1.5	17.4	-19.8	32.6*	47.5	10.8	9.3
O=C(COC(=O)CCCOc1ccccc1)NNC(=O)c1ccc([N+](=O)[O-])cc1	-3.2	3.1	-2.3	5.2	1.1	-4.6	·	·	·	·
COc1ccc(N2CC(C(=O)N3CCN(c4ccccc4)CC3)CC2=O)cc1 (configuration not stated)	-5.4	-3.8	-2.2	-1.3	-1.3	-1.0	·	·	·	·
Cc1ccc(C)c(N2CCN(C(=O)CCc3nc(-c4ccccc4Cl)no3)CC2)c1	59.3*	-3.6	-2.0	-13.6	3.3	17.3	26.0*	34.9	5.0	4.4
O=C(CCN1C(=O)CSc2ccccc21)Nc1ccc(C(F)(F)F)cc1	61.7*	-8.7	-4.5	-3.2	5.5	4.7	18.8	42.9	9.9	17.9
CC(C)(C)OC(=O)NCCCCCNC(=O)c1[nH]cnc1C(=O)Nc1ccccc1	57.3*	0.0	-3.8	-8.4	13.4	7.2	18.6	31.4	5.6	9.6
COc1ccc(NC(=O)CN(C)C(=O)c2cn(-c3ccccc3)nc2-c2cccs2)cc1	56.4*	-1.9	-2.4	-3.6	11.2	13.4	23.9*	40.0	6.5	4.1
CCOc1ccccc1C(=O)Oc1ccc2ccc(=O)oc2c1	12.9	-0.7	-7.8	5.7	-2.0	-10.6	·	·	·	·
O=C(CSc1ccc(-c2ccncc2)nn1)N1CCN(c2ccccc2)CC1	-6.1	1.4	-7.8	-0.8	1.3	-2.4	·	·	·	·
CCc1ncc(CN2CCC(C(=O)Nc3cccc(-c4cscn4)c3)CC2)cn1	-14.7	-4.3	-5.2	2.5	-1.1	-6.9	·	·	·	·
Cc1ccc(S(=O)(=O)N2CCC(C)CC2)cc1[N+](=O)[O-]	23.7	1.0	-9.3	11.8	3.4	-8.1	·	·	·	·
